NALP1 yeast inh: NALP1 inflammasome inhibitors in reconstituted yeast, colorimetric, S. cerevisiae, triplicate retest. S. cerevisiae NALP1/ASC/caspase-1 growth, X-gal OD620, 72 h. inhibition, % at 10 µM. 280,000 compounds, 0.61% hits. AID 2071, 2009; in the data active = inhibition mostly above about 24%, no sharp cut-off; inactive = mostly below about 32%
NALP3 yeast inh: NALP3 inflammasome inhibitors in reconstituted yeast, primary screen, luminescence, uHTS | 330,000 compounds, 0.39% hits | AID 2825, 2010 | Yeast reconstituted NLRP3/ASC/caspase-1, beta-gal luminescence, 24 h | inhibition, % at 10 µM;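 active = inhibition of 50% or more; inactive = inhibition below 50%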
VIM-2 inhibitor: VIM-2 metallo-beta-lactamase inhibitors, primary screen, biochemical, epi-absorbance readout, Pseudomonas aeruginosa enzyme. purified VIM-2, nitrocefin hydrolysis, epi-absorbance fluorescence. inhibition, % at 5.6 µM. 290,000 compounds, 0.89% hits. AID 1527, 2009;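 active = inhibition above the mean of all tested compounds plus 3 SD, cutoff set per screening run, cut at about 7.5% in these data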;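 also: red hydrolysis product quenches plate fluorescence so inhibitors raise well fluorescence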
IMP-1 inh: IMP-1 metallo-beta-lactamase inhibitors, primary screen, biochemical, epi-absorbance readout, Pseudomonas aeruginosa enzyme; metallo-beta-lactamase IMP-1 (Pseudomonas aeruginosa); purified IMP-1, nitrocefin hydrolysis, epi-absorbance fluorescence; inhibition, % at 5.6 µM; 290,000 compounds, 0.45% hits;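 active = inhibition above the mean plus 3 SD of all compounds in the same screening run, cut at about 4.5% in these data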
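System: purified recombinant IMP-1 beta-lactamase. Medium: Zinc- and detergent-supplemented HEPES buffer, pH 7.1. Compound: one 5.6 µM dose […]. Schedule: 15 min preincubation plus 25 min reaction at 25 °C. Technique: Epi-absorbance fluorescence, 480 nm excitation, 530 nm emission.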
PolyA inh: polyadenylation inhibitors in yeast reporter cells, primary screen, luminescence, S. cerevisiae; 300,000 compounds, 0.02% hits; activity score, % at 12 µM; S. cerevisiae SKY197-pL101 polyadenylation reporter, beta-gal luminescence; efflux-impaired pdr1/pdr3 knockout yeast; score 100 = 6 SD above DMSO;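 active = lowest replicate activity score at least 50, where 100 means six control SD above control mean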;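 also: yeast exposed to compound for 9 h at 30 °C; higher score means more reporter readthrough which indicates perturbed polyadenylation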
SUMO Mot1 rescue: yeast Mot1-301 growth rescue at high temperature, primary screen, SUMOylation pathway inhibitor project, S. cerevisiae, ATP luminescence, 38.5C; S. cerevisiae Mot1-301 growth rescue; percent above DMSO median, 100 means doubled; growth rescue, % at 18.8 µM; 320,000 compounds, 1% hits;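 active = every valid replicate shows activation above 250% relative to neutral control wells; inactive = the rest, any valid replicate at or below 250%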
Yeast Mot1 SUMO: growth restoration of Mot1-301 yeast on galactose, dose response, SUMO pathway inhibitor project, whole organism, S. cerevisiae, ATP luminescence, cherry-picked samples. shares compounds with SUMO Mot1 rescue. S. cerevisiae Mot1-301 galactose growth, 24 h; -100 = growth of slx-deleted rescue strain. growth activity, percent, % at 42 µM. 2,300 tested, under 10 active. AID 493004, 2010;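 active = Signal drops as the depositor expects, and the fitted half-maximal dose is no more than ten times the top valid tested dose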;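 also: more negative values mean stronger growth rescue toward the control strain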
Hits are given with their value; n = inactive; x = no result given; + = active, no number. The list is not random: actives were taken first. Their share in the collection is about 2.9%.

SMILES | NALP1 yeast inh | NALP3 yeast inh | VIM-2 inhibitor | IMP-1 inh | PolyA inh | SUMO Mot1 rescue | Yeast Mot1 SUMO
C#CCn1c(=NC(=O)CN2C(=O)CCC2=O)sc2cccc(OC)c21 | n | n | n | n | n | + | n
CCCCC(O)(CCCC)C(=O)NN(C(=O)OC)c1ccc(C)cc1 | n | n | n | n | n | 446 | n
CCOC(=O)C[C@H]1c2ccc(C(F)(F)F)cc2S(=O)(=O)N1C(C)C | x | n | x | x | n | n | x
O=S(=O)(c1cccc2nsnc12)N1CCN(C/C=C/c2ccccc2)CC1 | n | n | n | n | n | n | x
CC(=O)Nc1ccc(NC(=O)C2CC(=O)N(C(C)C)C2)cc1 (stereo unspecified) | n | n | n | n | n | n | x
Cc1cccc(C)c1OCC(=O)NNC(=S)NC(=O)C1CC1 | n | n | n | n | n | n | x
O=S(=O)(NCCN1CCCC1)c1cccc2cccnc12 | n | n | n | n | n | 815 | n
CCOC(=O)NC(=O)CSc1ccc(S(=O)(=O)N(C)C2CCCCC2)cn1 | x | n | x | x | x | n | x
O=C(COc1ccccc1)Nc1ccc(OC(F)(F)C(F)F)c(NC(=O)COc2ccccc2)c1 | n | n | n | n | n | 961 | n
CN(C)S(=O)(=O)c1ccc(C(=O)/C=C/c2cccnc2)cc1 | n | n | n | n | n | 644 | n
COc1cc(C(C2=C(O)CC(C)(C)CC2=O)C2C(=O)CC(C)(C)CC2=O)cc(OC)c1OC (stereo unspecified) | n | n | n | n | n | 658 | n
O=C(CSc1nc2ncccc2[nH]1)NC1CCCCC1 | n | n | n | n | n | 929 | n
COC(=O)CCc1ccc(O)cc1 | n | n | n | n | n | n | x
Cc1ccccc1NC(=O)c1ccccc1NC(=O)c1ccco1 | n | n | n | n | n | 402 | n
C=CCNc1nc(-c2cccs2)c(CC(=O)O)s1 | x | n | n | n | n | n | x
Cc1ccc(C2C(C(=O)c3cccs3)=C(O)C(=O)N2c2ccc(S(N)(=O)=O)cc2)cc1 (stereo unspecified) | n | n | n | n | n | 932 | n
COc1ccc(CN(C)C(=O)c2ccc3c(=O)n4c(nc3c2)CCC4)cc1 | n | n | n | n | n | n | x
COc1ccc(C(=O)CSc2nnc(CNC(=O)c3ccccc3)n2C)cc1 | n | n | n | n | n | 397 | n
Cc1ccc(CNC(=O)CN(CCc2ccccc2)S(C)(=O)=O)cc1 | n | n | n | n | n | n | x
CCOc1ccc(N(C(C)C(=O)NC(C)CC)S(C)(=O)=O)cc1 (stereo unspecified) | n | n | n | n | n | 397 | n
COc1ccc(CNS(=O)(=O)c2ccc3c(c2)CCN3C(=O)C2CCC2)cc1 | n | n | n | n | n | 412 | n
Cc1ccc(C(C)NC(=O)c2ccncc2)c(C)c1 (stereo unspecified) | x | n | n | n | n | n | x
Cn1c(=O)c2c(SCC(=O)N3CCOCC3)nc(-c3ccccc3Cl)nc2n(C)c1=O | n | n | n | n | n | n | x
O=CNCCCc1nc2ccccc2n1CCc1ccccc1 | n | n | n | n | n | + | n
CCc1nn(CC(=O)NCCCN2CCOCC2)c(=O)c2cc3sccc3n12 | n | n | n | n | n | n | x
Cc1cc(S(=O)(=O)NCC(C)C)ccc1OCC(=O)N1CCOCC1 | n | n | n | n | n | 867 | n
O=C(CNC(=O)c1ccc(Cl)cc1Cl)OCc1nnc(-c2ccccc2)o1 | x | n | x | x | n | n | x
COc1ccc(Cl)cc1NC(=O)COC(=O)Cc1cc(OC)c(OC)c(OC)c1 | x | n | x | x | x | n | x
